AI-2 QS mod = modulates the Vibrio harveyi AI-2 quorum sensing system. Vibrio harveyi JMH597 AI-2 luminescence/OD600 ratio, 9 h; stronger effect = lower value; strain lacks LuxN and CqsS sensors; 0 = neutral-control median. activity change, % at 7.5 µM. 300,000 compounds, 0.4% hits; in the data active = activity change below about -75%, passing the limit was not always enough; inconclusive = no clear call, values can overlap the other calls;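 note: luminescence divided by OD600 gain over 9 h not by final OD600 alone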
Runt-SMMHC FRET = blocks binding of human RUNX1 Runt domain to CBFb-SMMHC. inhibition, % at 20 µM. Cerulean-Runt/Venus-CBFb-SMMHC FRET ratio 530/480, 1 h. Q01196+Q13951. AID 1434. 220,000 compounds, 0.74% hits;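 active = mean inhibition across duplicate retests at 20 µM reaching about 50%, limit read from the data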;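 note: inhibitors lower the FRET ratio by blocking Runt binding to CBFb-SMMHC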
KLK7 zymogen act = activates the human kallikrein-7 zymogen. purified proKLK7, EDANS-DABCYL substrate fluorescence; 100% is mature enzyme control, 0% vehicle. activation, % at 7 µM. 370,000 compounds, 0.9% hits;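 active = activation above the mean of all tested compounds plus 3 SD, computed per campaign excluding outliers beyond control limits, cut at about 13% in these data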
Target sequence (P49862 whole entry, looked up): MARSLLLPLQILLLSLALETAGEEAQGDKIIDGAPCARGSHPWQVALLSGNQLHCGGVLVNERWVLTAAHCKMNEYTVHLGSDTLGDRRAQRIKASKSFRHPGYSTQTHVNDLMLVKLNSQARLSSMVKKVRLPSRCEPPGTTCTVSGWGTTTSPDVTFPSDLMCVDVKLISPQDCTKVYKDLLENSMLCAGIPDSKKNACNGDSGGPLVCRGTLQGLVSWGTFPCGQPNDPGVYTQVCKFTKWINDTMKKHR
Runt-CBFb FRET = Runt domain-CBFb interaction inhibition; Q01196+Q13951; Cerulean-Runt/Venus-CBFb FRET ratio 530/480, 1 h; inhibition, % at 20 µM; 220,000 compounds, 0.46% hits; AID 1496;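 active = inhibition over about 50% at 20 µM in the single-dose screen, limit read from the data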
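test system = Cerulean-tagged RUNX1 Runt domain (FRET donor) fusion protein | reagent = Venus-CBFb binding partner, 100 nM | incubation = protein complex preformed 1 h, compound exposure 1 h, room temperature, dark | detection = FRET fluorescence | read-out basis = loss of energy transfer signal | controls = 5 µM unlabeled CBFb as full-inhibition high control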
RanGTP-Imp inh = disruptors of Ran-importin-beta complex formation – biochemical, FRET, CFP-Ran, YFP-importin-beta, homogeneous, primary screen; cell-free CFP-Ran/YFP-importin-beta FRET ratio; inhibition, % (test concentration not listed); 300,000 compounds, 1.1% hits; AID 2216;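 active = more than half of the replicate wells show a fall in the fluorescence ratio signal beyond about 16%, limit read from the data, passing the limit was not always enough; inconclusive = exactly half of the replicate wells pass the set limit; inactive = fewer than half of replicates pass the limit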
Wee1 stabilizer = inhibitors of human Wee1 degradation. HeLa Luc-Wee1K328M stability, luciferase luminescence; 100% = proteasome inhibitor MG132 effect. reporter increase, % at 5 µM. 220,000 compounds, 1.2% hits;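 active = activation above the mean of all tested compounds plus 3 SD, set per screening run, cut at about 8.8% in these data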;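 note: cells exposed to compound for 20 h before luminescence read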
Wee1 stab conf = human Wee1 degradation inhibition, confirmation | shares compounds with Wee1 stabilizer | HeLa Luc-Wee1K328M degradation, luminescence; vehicle 0%, proteasome-blocked wells 100% | activation, % at 5 µM | 1,100 compounds, 4% hits | AID 1410; in the data active = activation above about 8.9%
Of the large screens only hits and unclear results are named; the others gave an inactive call (follow-up assays come after a bar, where shown). Shown are actives, neighbours in structure and some others; about 2.9% of the full set was active somewhere.

O=C(O)c1ccc(CSc2nnc(COc3ccccc3)o2)cc1	RanGTP-Imp inh inconclusive, Wee1 stabilizer 14 | Wee1 stab conf inactive
COc1ccc(/C=C/C(=O)O/N=C(\N)c2ccccc2)cc1OC	Wee1 stabilizer 17 | Wee1 stab conf inactive
COc1ccccc1C(CNC(=O)CCNC(=O)c1ccccc1Cl)N1CCCC1 (configuration not stated)	none (no result: Runt-SMMHC FRET, Runt-CBFb FRET, Wee1 stabilizer)
COc1ccc(-c2ccc(SCC(=O)Nc3cccc(C(C)=O)c3)nn2)cc1OC	Wee1 stabilizer 12 | Wee1 stab conf inactive
CCCc1cc(=O)[nH]c(SCC(=O)Nc2ccc(Br)cc2Br)n1	none
CCCn1c(-c2ccc(OC)cc2)nc2c(=O)n(C)c(=O)[nH]c21	none
O=C(CCCCC(=O)Nc1ccccc1Cl)Nc1ccccc1Cl	none (no result: Runt-SMMHC FRET, Runt-CBFb FRET, Wee1 stabilizer)
CCOCCCNC(=S)N1C2CCC1CC(NC(=O)NC13CC4CC(CC(C4)C1)C3)C2 (configuration not stated)	Wee1 stabilizer 12 | Wee1 stab conf inactive
CC(C)c1nnc(SCC(=O)NCc2ccc3c(c2)OCO3)n1C	Wee1 stabilizer 12 | Wee1 stab conf inactive
c1ccc(CNc2ncnc3sccc23)cc1	none (no result: Runt-SMMHC FRET, Runt-CBFb FRET, Wee1 stabilizer)
Cc1nc(-c2ccccc2)sc1-c1ccnn1C	Wee1 stabilizer 18 | Wee1 stab conf inactive
Cn1c2c(c(=O)c3ccccc31)CCC(C)(C)O2	Wee1 stabilizer 11 | Wee1 stab conf inactive
COc1ccc2c(CC(=O)N[C@@H](Cc3ccccc3)C(=O)O)cc(=O)oc2c1	none (no result: Runt-SMMHC FRET, Runt-CBFb FRET, Wee1 stabilizer)
CCOCCCNC(=S)N1CCCN(c2nc3cc(C)cc(C)c3cc2C#N)CC1	none
Cc1ccc(/C=C/C(=O)OCc2nc(N)nc(Nc3ccccc3C)n2)o1	Wee1 stabilizer 13 | Wee1 stab conf inactive

Screening results from PubChem.
